The source made the active and inactive calls. The rule behind the calls is not given here.
Tests used:
[1] = tested on: SW-620; assay: Cytotoxicity against human SW620 cells assessed as cell viability after 48 hrs by MTT assay; type: functional, cell-based
In short: (§1)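 Cells seeded at 5000/well in 96-well plates, adhered overnight, then exposed to compound for 24 or 48 h (0−20 μM for SW480/SW620; 0−30 μM for HCT116 p53+/+ and p53−/−). MTT (5 mg/mL) added for 3.5 h, formazan dissolved in DMSO, OD read at 570 nm with 655 nm reference. Means ± SE from three independent experiments; IC50 derived from viability curves.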

[2] = tested on: SW-620; assay: Upregulation of HBP1 protein expression in human SW620 cells at 6 uM after 24 hrs by Western blot analysis relative to control; type: functional
In short: (§2)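 10^6 cells/well in six-well plates treated 24 h with compound (6 μM SW620; 10 μM HCT116 lines) or DMSO control. Lysed 1 h on ice in Tris/NaCl/Triton/deoxycholate buffer with phosphatase and protease inhibitors; 50−75 μg protein on 8−10% SDS-PAGE, PVDF, primary antibodies 1:1000 overnight 4 °C, HRP secondaries 1:10 000, chemiluminescence; β-actin loading control; three independent experiments.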

[3] = tested on: SW-620; assay: Inhibition of proto-oncogene protein Wnt in human SW620 cells assessed as downregulation of p300 protein expression at 6 uM after 24 hrs by Western blot analysis; type: cell-based; in short: as §2
[4] = tested on: SW-620; assay: Inhibition of proto-oncogene protein Wnt/beta-catenin in human SW620 cells assessed as downregulation of vimentin protein expression at 6 uM after 24 hrs by Western blot analysis relative to control; type: cell-based; in short: as §2
[5] = tested on: HCT-116; assay: Inhibition of proto-oncogene protein Wnt/beta-catenin in p53-deficient human HCT116 cells assessed as downregulation of TCF/LEF promoter transcriptional activity at 5 to 10 uM after 24 hrs by TOPFlash/FOPFlash luciferase reporter gene assay; type: cell-based
In short: (§3)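 3 × 10^4 cells/well transfected with TOPFlash or FOPFlash plus Renilla plasmids (200 ng) by lipofectin in serum- and antibiotic-free DMEM. After 6 h, compound added in complete DMEM for 24 h (SW620 1−3 μM; HCT116 lines 5 and 10 μM), DMSO control. Dual luciferase read by photon counting, firefly normalized to Renilla; means ± SE, three independent experiments, Student t-test.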

[6] = tested on: HCT-116; assay: Upregulation of HBP1 protein expression in human HCT116 cells expressing p53 at 10 uM after 24 hrs by Western blot analysis; type: functional, cell-based; in short: as §2
[7] = tested on: HCT-116; assay: Upregulation of HBP1 protein expression in p53-deficient human HCT116 cells at 10 uM after 24 hrs by Western blot analysis; type: functional, cell-based; in short: as §2
[8] = tested on: SW480; assay: Inhibition of proto-oncogene protein Wnt in human SW480 cells assessed as downregulation of Bcl9l protein expression at 6 to 10 uM after 24 hrs by Western blot analysis; type: cell-based
[9] = tested on: SW480; assay: Inhibition of proto-oncogene protein Wnt in human SW480 cells assessed as downregulation of TCF7L2 protein expression at 6 to 10 uM after 24 hrs by Western blot analysis; type: cell-based
[10] = tested on: HCT-116; assay: Cytotoxicity against p53-deficient human HCT116 cells assessed as cell viability after 24 hrs by MTT assay; type: functional, cell-based; details: HCT-116, 24 h; in short: as §1
[11] = tested on: SW-620; assay: Cytotoxicity against human SW620 cells assessed as cell viability after 24 hrs by MTT assay; type: functional, cell-based; in short: as §1
[12] = tested on: SW480; assay: Inhibition of proto-oncogene protein Wnt/beta-catenin in human SW480 cells assessed as downregulation of mutant TCF/LEF promoter transcriptional activity at 1 to 3 uM after 24 hrs by FOPFlash luciferase reporter gene assay; type: cell-based
[13] = tested on: SW-620; assay: Inhibition of proto-oncogene protein Wnt in human SW620 cells assessed as downregulation of beta-catenin protein expression at 6 uM after 24 hrs by Western blot analysis; type: cell-based; in short: as §2
[14] = tested on: SW480; assay: Cytotoxicity against human SW480 cells assessed as cell viability after 48 hrs by MTT assay; type: functional, cell-based; in short: as §1
[15] = tested on: SW480; assay: Cytotoxicity against human SW480 cells assessed as cell viability after 24 hrs by MTT assay; type: functional, cell-based; in short: as §1
[16] = tested on: SW-620; assay: Inhibition of proto-oncogene protein Wnt in human SW620 cells assessed as downregulation of Bcl9l protein expression at 6 uM after 24 hrs by Western blot analysis; type: cell-based; in short: as §2
[17] = tested on: SW-620; assay: Inhibition of proto-oncogene protein Wnt in human SW620 cells assessed as downregulation of TCF7L2 protein expression at 6 uM after 24 hrs by Western blot analysis; type: cell-based; in short: as §2
[18] = tested on: SW480; assay: Inhibition of proto-oncogene protein Wnt/beta-catenin in human SW480 cells assessed as downregulation of TCF/LEF promoter transcriptional activity after 24 hrs by TOPFlash luciferase reporter gene assay; type: cell-based
[19] = tested on: SW480; assay: Inhibition of proto-oncogene protein Wnt in human SW480 cells assessed as downregulation of beta-catenin protein expression at 6 to 10 uM after 24 hrs by Western blot analysis; type: cell-based
[20] = tested on: SW480; assay: Inhibition of proto-oncogene protein Wnt in human SW480 cells assessed as downregulation of p300 protein expression at 6 to 10 uM after 24 hrs by Western blot analysis; type: cell-based
[21] = tested on: SW-620; assay: Inhibition of proto-oncogene protein Wnt/beta-catenin in human SW620 cells assessed as downregulation of c-Myc protein expression at 6 uM after 24 hrs by Western blot analysis relative to control; type: cell-based; in short: as §2
[22] = tested on: SW-620; assay: Inhibition of proto-oncogene protein Wnt/beta-catenin in human SW620 cells assessed as downregulation of cyclin D1 protein expression at 6 uM after 24 hrs by Western blot analysis relative to control; type: cell-based; in short: as §2
[23] = tested on: HCT-116; assay: Inhibition of proto-oncogene protein Wnt in human HCT116 cells expressing p53 assessed as downregulation of beta-catenin protein expression at 10 uM after 24 hrs by Western blot analysis relative to control; type: cell-based; in short: as §2
[24] = tested on: HCT-116; assay: Cytotoxicity against human HCT116 cells expressing p53 assessed as cell viability after 24 hrs by MTT assay; type: functional, cell-based; details: HCT-116, 24 h; in short: as §1
[25] = tested on: HCT-116; assay: Inhibition of proto-oncogene protein Wnt/beta-catenin in human HCT116 cells expressing p53 assessed as downregulation of TCF/LEF promoter transcriptional activity at 5 to 10 uM after 24 hrs by TOPFlash/FOPFlash luciferase reporter gene assay; type: cell-based; in short: as §3
[26] = tested on: SW-620; assay: Inhibition of proto-oncogene protein Wnt/beta-catenin in human SW620 cells assessed as downregulation of mutant TCF/LEF promoter transcriptional activity at 1 to 3 uM after 24 hrs by FOPFlash luciferase reporter gene assay; type: cell-based; in short: as §3
[27] = tested on: SW-620; assay: Inhibition of proto-oncogene protein Wnt/beta-catenin in human SW620 cells assessed as downregulation of TCF/LEF promoter transcriptional activity after 24 hrs by TOPFlash luciferase reporter gene assay; type: cell-based; in short: as §3
[28] = tested on: HCT-116; assay: Inhibition of proto-oncogene protein Wnt in p53-deficient human HCT116 cells assessed as downregulation of beta-catenin protein expression at 10 uM after 24 hrs by Western blot analysis relative to control; type: cell-based; in short: as §2

CC1=CC(=O)c2c(O)cccc2C1=O [PLUMBAGIN]
Activity [1]: Dose-dependent effect | IC50 ([1]; SW-620, 48 h): 7.4 µM | fold change (FC) [2]: 1.68 | inhibition [3]: Active | inhibition [4]: 50% | inhibition [5]: Active | Activity [6]: Active | Activity [7]: Active | inhibition [8]: Active | inhibition [9]: Active | IC50 [10]: 20 µM | Activity [11]: Dose-dependent effect | IC50 ([11]; SW-620, 24 h): 7.7 µM | inhibition [12]: inactive | inhibition [13]: Active | Activity [14]: Dose-dependent effect | IC50 ([14]; SW480, 48 h): 7.3 µM | Activity [15]: Dose-dependent effect | IC50 ([15]; SW480, 24 h): 12 µM | inhibition [16]: Active | inhibition [17]: Active | inhibition [18]: Dose-dependent effect | inhibition [19]: Active | inhibition [20]: Active | inhibition [21]: 50% | inhibition [22]: 50% | inhibition [23]: 33% | IC50 [24]: 20 µM | inhibition [25]: Active | inhibition [26]: inactive | inhibition [27]: Dose-dependent effect | inhibition [28]: 20%

Reference: ChEMBL document CHEMBL3297651, “Plumbagin downregulates Wnt signaling independent of p53 in human colorectal cancer cells” (J Nat Prod, 2014)
